According to ChEMBL document CHEMBL1141657, “Synthesis, structure elucidation and identification of antitumoural properties of novel fused 1,2,4-triazine aryl derivatives” (Eur J Med Chem, 2008):

Experiments:
[1] = Cytotoxicity against HSF cells assessed as cell viability at 1 uM after 24 hrs by MTT assay relative to control; assay type: cell-based; settings: human, read-out: Activity
Method in brief: (§1)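 Normal human skin fibroblasts (HSF, primary line) were exposed to DMSO-dissolved compound for 24 h. Viability was read by MTT tetrazolium reduction and expressed against untreated control set at 100%.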

Jurkat [2] = assay: Cytotoxicity against human Jurkat cells assessed as cell viability at 100 uM after 24 hrs by MTT assay relative to control; assay type: functional; settings: read-out: Activity
Method in brief: (§2)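 Jurkat T-cell leukaemia line grown in RPMI 1640 with 10% FBS, 2 mM L-glutamine and gentamycin at 37 °C, 5% CO2, kept in log phase. Compounds were dissolved in DMSO and applied for 24 h. Cells were washed in HEPES-buffered medium (pH 7.4) and given MTT at 0.5 mg/mL for 45 min at 37 °C. Formazan was dissolved in DMSO and read at 570 nm. Viability is % of control, from three independent measurements.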

[3] = Growth inhibition of human LS180 cells assessed as BrdU incorporation at 174.6 uM after 72 hrs by spectrophotometry; assay type: functional; settings: LS180, 72 h, read-out: GI
Method in brief: (§3)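 Cells were seeded at 10⁴ cells/mL and preincubated. Compounds were dissolved in DMSO and added at two fixed concentrations, then incubated for 72 h. End-point was BrdU labelling with ELISA detection, read spectrophotometrically. Result is % growth inhibition versus untreated controls. Triplicates.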

[4] = Cytotoxicity against HSF cells assessed as cell viability at 100 uM after 24 hrs by MTT assay relative to control; assay type: cell-based; settings: human, read-out: Activity; method in brief: as §1
[5] = Cytotoxicity against HSF cells assessed as cell viability at 50 uM after 24 hrs by MTT assay relative to control; assay type: cell-based; settings: human, read-out: Activity; method in brief: as §1
Vero [6] = assay: Growth inhibition of african green monkey Vero cells assessed as BrdU incorporation at 34.9 uM after 72 hrs by spectrophotometry; assay type: cell-based; settings: chlorocebus sabaeus; method in brief: as §3
[7] = Growth inhibition of HSF cells assessed as BrdU incorporation at 174.6 uM after 72 hrs by spectrophotometry; assay type: cell-based; settings: human; method in brief: as §3
[8] = Growth inhibition of african green monkey Vero cells assessed as BrdU incorporation at 174.6 uM after 72 hrs by spectrophotometry; assay type: cell-based; settings: chlorocebus sabaeus, read-out: GI; method in brief: as §3
T47D [9] = assay: Growth inhibition of human T47D cells assessed as BrdU incorporation at 34.9 uM after 72 hrs by spectrophotometry; assay type: functional; settings: read-out: GI
Method in brief: (§4)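 Each cell line was seeded at 10⁴ cells per mL and preincubated. Test agents were dissolved in DMSO, added at two examined concentrations (10 and 50 per mL by mass), and incubated for 72 h. The end-point was BrdU labeling and detection kit III read on an ELISA reader. Percent growth inhibition was calculated against untreated controls, in triplicate.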

SiHa [10] = assay: Growth inhibition of human SiHa cells assessed as BrdU incorporation at 34.9 uM after 72 hrs by spectrophotometry; assay type: functional; settings: read-out: GI; method in brief: as §3
Jurkat [11] = assay: Cytotoxicity against human Jurkat cells assessed as cell viability at 1 uM after 24 hrs by MTT assay relative to control; assay type: functional; settings: read-out: Activity; method in brief: as §2
[12] = Growth inhibition of HSF cells assessed as BrdU incorporation at 34.9 uM after 72 hrs by spectrophotometry; assay type: cell-based; settings: human, read-out: GI; method in brief: as §3
T47D [13] = assay: Growth inhibition of human T47D cells assessed as BrdU incorporation at 174.6 uM after 72 hrs by spectrophotometry; assay type: functional; settings: read-out: GI; method in brief: as §4
Jurkat [14] = assay: Cytotoxicity against human Jurkat cells assessed as cell viability at 50 uM after 24 hrs by MTT assay relative to control; assay type: functional; settings: read-out: Activity; method in brief: as §2
SiHa [15] = assay: Growth inhibition of human SiHa cells assessed as BrdU incorporation at 174.6 uM after 72 hrs by spectrophotometry; assay type: functional; settings: read-out: GI; method in brief: as §3
[16] = Growth inhibition of human LS180 cells assessed as BrdU incorporation at 34.9 uM after 72 hrs by spectrophotometry; assay type: functional; settings: LS180, 72 h, read-out: GI; method in brief: as §3
Vero [17] = assay: Growth inhibition of african green monkey Vero cells assessed as BrdU incorporation at 31.2 uM after 72 hrs by spectrophotometry; assay type: cell-based; settings: chlorocebus sabaeus
[18] = Growth inhibition of HSF cells assessed as BrdU incorporation at 31.2 uM after 72 hrs by spectrophotometry; assay type: cell-based; settings: human, read-out: GI
SiHa [19] = assay: Growth inhibition of human SiHa cells assessed as BrdU incorporation at 155.9 uM after 72 hrs by spectrophotometry; assay type: functional; settings: read-out: GI
T47D [20] = assay: Growth inhibition of human T47D cells assessed as BrdU incorporation at 31.2 uM after 72 hrs by spectrophotometry; assay type: functional; settings: read-out: GI
T47D [21] = assay: Growth inhibition of human T47D cells assessed as BrdU incorporation at 155.9 uM after 72 hrs by spectrophotometry; assay type: functional; settings: read-out: GI
SiHa [22] = assay: Growth inhibition of human SiHa cells assessed as BrdU incorporation at 31.2 uM after 72 hrs by spectrophotometry; assay type: functional; settings: read-out: GI
[23] = Growth inhibition of human LS180 cells assessed as BrdU incorporation at 155.9 uM after 72 hrs by spectrophotometry; assay type: functional; settings: LS180, 72 h, read-out: GI
[24] = Growth inhibition of african green monkey Vero cells assessed as BrdU incorporation at 155.9 uM after 72 hrs by spectrophotometry; assay type: cell-based; settings: chlorocebus sabaeus, read-out: GI
[25] = Growth inhibition of human LS180 cells assessed as BrdU incorporation at 31.2 uM after 72 hrs by spectrophotometry; assay type: functional; settings: LS180, 72 h, read-out: GI
[26] = Growth inhibition of HSF cells assessed as BrdU incorporation at 155.9 uM after 72 hrs by spectrophotometry; assay type: cell-based; settings: human, read-out: GI
[27] = Growth inhibition of human LS180 cells assessed as BrdU incorporation at 33.1 uM after 72 hrs by spectrophotometry; assay type: functional; settings: LS180, 72 h, read-out: GI; method in brief: as §3
T47D [28] = assay: Growth inhibition of human T47D cells assessed as BrdU incorporation at 33.1 uM after 72 hrs by spectrophotometry; assay type: functional; settings: read-out: GI; method in brief: as §4
[29] = Growth inhibition of african green monkey Vero cells assessed as BrdU incorporation at 165.4 uM after 72 hrs by spectrophotometry; assay type: cell-based; settings: chlorocebus sabaeus, read-out: GI; method in brief: as §3
[30] = Growth inhibition of HSF cells assessed as BrdU incorporation at 33.1 uM after 72 hrs by spectrophotometry; assay type: cell-based; settings: human, read-out: GI; method in brief: as §3
[31] = Growth inhibition of HSF cells assessed as BrdU incorporation at 165.4 uM after 72 hrs by spectrophotometry; assay type: cell-based; settings: human, read-out: GI; method in brief: as §3
SiHa [32] = assay: Growth inhibition of human SiHa cells assessed as BrdU incorporation at 33.1 uM after 72 hrs by spectrophotometry; assay type: functional; settings: read-out: GI; method in brief: as §3
SiHa [33] = assay: Growth inhibition of human SiHa cells assessed as BrdU incorporation at 165.4 uM after 72 hrs by spectrophotometry; assay type: functional; settings: read-out: GI; method in brief: as §3
Vero [34] = assay: Growth inhibition of african green monkey Vero cells assessed as BrdU incorporation at 33.1 uM after 72 hrs by spectrophotometry; assay type: cell-based; settings: chlorocebus sabaeus; method in brief: as §3
[35] = Growth inhibition of human LS180 cells assessed as BrdU incorporation at 165.4 uM after 72 hrs by spectrophotometry; assay type: functional; settings: LS180, 72 h, read-out: GI; method in brief: as §3
T47D [36] = assay: Growth inhibition of human T47D cells assessed as BrdU incorporation at 165.4 uM after 72 hrs by spectrophotometry; assay type: functional; settings: read-out: GI; method in brief: as §4

## Cc1ccc(N2CCn3c2nnc(C(=O)NN)c3=O)cc1
[1]
  viability at 24 h, 1 µM: 109%
Jurkat [2]
  viability at 100 µM: 79%
[3]
  inhibition of growth at 174.6 µM: 14%
[4]
  viability at 24 h, 100 µM: 95%
[5]
  viability at 24 h, 50 µM: 111%
Vero [6]
  growth inhibition (GI): 2%
[7]
  growth inhibition (GI): 0%
[8]
  inhibition at 72 h, 174.6 µM: 0%
T47D [9]
  inhibition of growth at 34.9 µM: 5%
SiHa [10]
  inhibition of growth at 34.9 µM: 11%
Jurkat [11]
  viability at 1 µM: 93%
[12]
  inhibition at 72 h, 34.9 µM: 0%
T47D [13]
  inhibition of growth at 174.6 µM: 8%
Jurkat [14]
  viability at 50 µM: 87%
SiHa [15]
  inhibition of growth at 174.6 µM: 9%
[16]
  inhibition of growth at 34.9 µM: 0%

## CCOC(=O)c1nnc2n(c1=O)CCN2c1cccc(Cl)c1
[1]
  viability at 24 h, 1 µM: 104%
Vero [17]
  growth inhibition (GI): 20%
Jurkat [2]
  viability at 100 µM: 107%
[4]
  viability at 24 h, 100 µM: 98%
[5]
  viability at 24 h, 50 µM: 103%
[18]
  inhibition at 72 h, 31.2 µM: 16%
SiHa [19]
  inhibition of growth at 155.9 µM: 52%
T47D [20]
  inhibition of growth at 31.2 µM: 26%
T47D [21]
  inhibition of growth at 155.9 µM: 41%
SiHa [22]
  inhibition of growth at 31.2 µM: 41%
[23]
  inhibition of growth at 155.9 µM: 35%
Jurkat [11]
  viability at 1 µM: 114%
[24]
  inhibition at 72 h, 155.9 µM: 25%
[25]
  inhibition of growth at 31.2 µM: 30%
Jurkat [14]
  viability at 50 µM: 111%
[26]
  inhibition at 72 h, 155.9 µM: 17%

## CCOC(=O)c1nnc2n(c1=O)CCN2c1ccc(C)cc1
[1]
  viability at 24 h, 1 µM: 91%
Jurkat [2]
  viability at 100 µM: 93%
[4]
  viability at 24 h, 100 µM: 82%
[5]
  viability at 24 h, 50 µM: 87%
Jurkat [11]
  viability at 1 µM: 83%
Jurkat [14]
  viability at 50 µM: 89%

## COc1ccc(N2CCn3c2nnc(C(=O)NN)c3=O)cc1
[1]
  viability at 24 h, 1 µM: 98%
[27]
  inhibition of growth at 33.1 µM: 1%
T47D [28]
  inhibition of growth at 33.1 µM: 1%
[29]
  inhibition at 72 h, 165.4 µM: 0%
[30]
  inhibition at 72 h, 33.1 µM: 0%
Jurkat [2]
  viability at 100 µM: 100%
[4]
  viability at 24 h, 100 µM: 100%
[5]
  viability at 24 h, 50 µM: 102%
[31]
  inhibition at 72 h, 165.4 µM: 0%
SiHa [32]
  inhibition of growth at 33.1 µM: 19%
SiHa [33]
  inhibition of growth at 165.4 µM: 18%
Vero [34]
  growth inhibition (GI): 0%
Jurkat [11]
  viability at 1 µM: 97%
[35]
  inhibition of growth at 165.4 µM: 1%
Jurkat [14]
  viability at 50 µM: 97%
T47D [36]
  inhibition of growth at 165.4 µM: 0%
